Reference: PMC5060091 (ChemMedChem, 2016)
In brackets after ≈: the same amount, converted by molar mass. Several values for one entry are separate records, joined by “and”; a condition that tells them apart may be missing. Identical values can stand only once. Like-named read-outs stand apart in the source and are kept apart here.

What was measured:
[1] = test system: Aspergillus nidulans ATCC 38163; settings: strain L; previously reported; cited from earlier work
[2] = test system: C. albicans ATCC MYA-1237(R); settings: strain F; azoles; previously reported; cited from earlier work
[3] = test system: C. albicans ATCC 90819(R); settings: strain D; azoles; previously reported; cited from earlier work
[4] = test system: C. albicans ATCC MYA-1003(R); settings: strain G; azoles; previously reported; cited from earlier work
[5] = test system: C. albicans ATCC MYA-2876(S); settings: strain C; azoles; previously reported; cited from earlier work
[6] = test system: Aspergillus terreus ATCC MYA-3633; assay: MIC, broth dilution, strain M; assay type: cell-based; settings: for MIC: Aspergillus terreus
[7] = test system: C. albicans ATCC MYA-2310(S); settings: strain E; azoles; previously reported; cited from earlier work
C. albicans ATCC 64124 [8] = settings: strain B; azoles; previously reported; cited from earlier work
[9] = test system: Aspergillus flavus ATCC MYA-3631; assay: MIC, broth dilution, strain K; assay type: cell-based; settings: for MIC: Aspergillus flavus
[10] = test system: Candida albicans ATCC 10231; settings: strain A; azoles; previously reported; cited from earlier work
[11] = test system: C. albicans ATCC 90819(R); assay: MIC, broth dilution, strain D; assay type: cell-based, Candida albicans; settings: for MIC: Candida albicans
Method in brief: (§1)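 Broth dilution MIC assay on the Candida panel: C. albicans strains A–G, C. glabrata (H), C. krusei (I) and C. parapsilosis (J). Test compounds were delivered in DMSO, with DMSO kept below 1% in the assay. The MIC is reported in µg/mL, with µM in parentheses. Reference antifungals (a polyene and four azoles) were run alongside.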

[12] = test system: C. albicans ATCC MYA-1003(R); assay: MIC, broth dilution, strain G; assay type: cell-based, Candida albicans; settings: for MIC: Candida albicans
Method in brief: as §1

[13] = test system: C. albicans ATCC MYA-1237(R); assay: MIC, broth dilution, strain F; assay type: cell-based, Candida albicans; settings: for MIC: Candida albicans
Method in brief: as §1

C. albicans ATCC 64124 [14] = assay: MIC, broth dilution, strain B; assay type: cell-based, Candida albicans; settings: for MIC: Candida albicans
Method in brief: as §1

[15] = test system: Aspergillus strains (K–M); assay: MIC against Aspergillus strains; assay type: cell-based; settings: read-out: MIC values against Aspergillus strains
[16] = test system: Candida albicans ATCC 10231; assay: MIC, broth dilution, strain A; assay type: cell-based; settings: for MIC: Candida albicans
Method in brief: as §1

[17] = test system: C. albicans ATCC MYA-2876(S); assay: MIC, broth dilution, strain C; assay type: cell-based, Candida albicans; settings: for MIC: Candida albicans
Method in brief: as §1

[18] = test system: Aspergillus nidulans ATCC 38163; assay: MIC, broth dilution, strain L; assay type: cell-based; settings: for MIC: Aspergillus nidulans
[19] = test system: C. albicans ATCC MYA-2310(S); assay: MIC, broth dilution, strain E; assay type: cell-based, Candida albicans; settings: for MIC: Candida albicans
Method in brief: as §1

[20] = test system: C. albicans ATCC 10231 (strain A); assay: ROS induction assay; assay type: cell-based, Candida albicans; settings: 1× and 2× MIC, 1-h treatment; H2O2 1 mM
Method in brief: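 C. albicans ATCC 10231 cells were incubated 1 h at 37 °C with test compound at 1× or 2× MIC, with no drug (negative control), or with 1 mM H₂O₂ (positive control). DCFH-DA (40 µg/mL) was then added. ROS were detected and imaged by fluorescence microscopy.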

[21] = test system: murine red blood cells (mRBCs); settings: data previously presented; cited from earlier work
[22] = test system: C. albicans ATCC 64124 (strain B); assay: Time-kill assay; assay type: cell-based, Candida albicans
Candida strains (A–J) = assay: MIC against panel of Candida strains; assay type: cell-based
Method in brief: as §1

Candida krusei ATCC 6258 = assay: MIC, broth dilution, strain I; assay type: cell-based; settings: compounds 1–4n and AmB
Method in brief: as §1

[23] = test system: Candida parapsilosis ATCC 22019; assay: MIC, broth dilution, strain J; assay type: cell-based; settings: compounds 1–4n and AmB
Method in brief: as §1

[24] = test system: Candida glabrata ATCC 2001; assay: MIC, broth dilution, strain H; assay type: cell-based; settings: compounds 1–4n and AmB
Method in brief: as §1

[25] = read-out: MIC (MIC-0) in µM (parentheses)
[26] = read-out: MIC (MIC-2) in µM (parentheses)
[27] = strain D, compounds 1–4n and AmB
[28] = strain G, compounds 1–4n and AmB
[29] = strain F, compounds 1–4n and AmB
[30] = strain A, compounds 1–4n and AmB
[31] = strain C, compounds 1–4n and AmB
[32] = strain E, compounds 1–4n and AmB

Compound: CCC(C)n1ncn(-c2ccc(N3CCN(c4ccc(OCC5COC(Cn6cncn6)(c6ccc(Cl)cc6Cl)O5)cc4)CC3)cc2)c1=O (stereo not shown) [ITC, itraconazole]
- MIC (MIC-0) [1]: 0.195 µg/mL (≈ 0.276 µM)
- MIC (MIC-0) in µM (parentheses) [1]: 0.28 µM (≈ 0.198 µg/mL)
- MIC (MIC-2) [2]: 31.2 µg/mL (≈ 44.2 µM)
- MIC (MIC-2) in µM (parentheses) [2]: 44.2 µM (≈ 31.2 µg/mL)
- MIC (MIC-2) [3]: 31.2 µg/mL (≈ 44.2 µM)
- MIC (MIC-2) in µM (parentheses) [3]: 44.2 µM (≈ 31.2 µg/mL)
- MIC (MIC-2) [4]: 31.2 µg/mL (≈ 44.2 µM)
- MIC (MIC-2) in µM (parentheses) [4]: 44.2 µM (≈ 31.2 µg/mL)
- MIC (MIC-2) [5]: 7.8 µg/mL (≈ 11.1 µM)
- MIC (MIC-2) in µM (parentheses) [5]: 11.1 µM (≈ 7.83 µg/mL)
- MIC ([6]; read-out: MIC (MIC-0)): 0.975 µg/mL
- MIC [6, 25]: 1.38 µM
- MIC (MIC-2) [7]: 31.2 µg/mL (≈ 44.2 µM)
- MIC (MIC-2) in µM (parentheses) [7]: 44.2 µM (≈ 31.2 µg/mL)
- MIC (MIC-2) (C. albicans ATCC 64124 [8]): > 62.5 µg/mL
- MIC (MIC-2) in µM (parentheses) (C. albicans ATCC 64124 [8]): > 88.6 µM
- MIC ([9]; read-out: MIC (MIC-0)): 0.48 µg/mL
- MIC [9, 25]: 0.68 µM
- MIC (MIC-2) [10]: 0.5 µg/mL (≈ 0.709 µM)
- MIC (MIC-2) in µM (parentheses) [10]: 0.71 µM (≈ 0.501 µg/mL)

Compound: CC[C@@H]([C@H](C)O)n1ncn(-c2ccc(N3CCN(c4ccc(OC[C@@H]5CO[C@@](Cn6cncn6)(c6ccc(F)cc6F)C5)cc4)CC3)cc2)c1=O [POS, posaconazole]
- MIC (MIC-0) [1]: 0.195 µg/mL (≈ 0.278 µM)
- MIC (MIC-0) in µM (parentheses) [1]: 0.28 µM (≈ 0.196 µg/mL)
- MIC (MIC-2) [2]: 15.6 µg/mL (≈ 22.3 µM)
- MIC (MIC-2) in µM (parentheses) [2]: 22.3 µM (≈ 15.6 µg/mL)
- MIC (MIC-2) [3]: 31.2 µg/mL (≈ 44.5 µM)
- MIC (MIC-2) in µM (parentheses) [3]: 44.5 µM (≈ 31.2 µg/mL)
- MIC (MIC-2) [4]: 15.6 µg/mL (≈ 22.3 µM)
- MIC (MIC-2) in µM (parentheses) [4]: 22.3 µM (≈ 15.6 µg/mL)
- MIC (MIC-2) [5]: 7.8 µg/mL (≈ 11.1 µM)
- MIC (MIC-2) in µM (parentheses) [5]: 11.1 µM (≈ 7.78 µg/mL)
- MIC ([6]; read-out: MIC (MIC-0)): 0.48 µg/mL
- MIC [6, 25]: 0.68 µM
- MIC (MIC-2) [7]: 31.2 µg/mL (≈ 44.5 µM)
- MIC (MIC-2) in µM (parentheses) [7]: 44.5 µM (≈ 31.2 µg/mL)
- MIC (MIC-2) (C. albicans ATCC 64124 [8]): > 62.5 µg/mL
- MIC (MIC-2) in µM (parentheses) (C. albicans ATCC 64124 [8]): > 89.3 µM
- MIC ([9]; read-out: MIC (MIC-0)): 0.24 µg/mL
- MIC [9, 25]: 0.34 µM
- MIC (MIC-2) [10]: 0.5 µg/mL (≈ 0.713 µM)
- MIC (MIC-2) in µM (parentheses) [10]: 0.71 µM (≈ 0.498 µg/mL)

Compound: C[C@@H](c1ncncc1F)[C@](O)(Cn1cncn1)c1ccc(F)cc1F [VOR, voriconazole]
- MIC ([11]; ATCC90819, read-out: MIC (MIC-2)): 1.95 µg/mL
- MIC ([11]; ATCC90819, read-out: MIC (MIC-2) in µM (parentheses)): 5.58 µM
- MIC ([12]; read-out: MIC (MIC-2)): 7.8 µg/mL
- MIC [12, 26]: 22.3 µM
- MIC ([6]; read-out: MIC (MIC-0)): 0.12 µg/mL
- MIC [6, 25]: 0.34 µM
- MIC ([13]; read-out: MIC (MIC-2)): 0.975 µg/mL
- MIC [13, 26]: 2.79 µM
- MIC (C. albicans ATCC 64124 [14]; ATCC64124, read-out: MIC (MIC-2)): > 31.2 µg/mL
- MIC (C. albicans ATCC 64124 [14]; ATCC64124, read-out: MIC (MIC-2) in µM (parentheses)): > 89.3 µM
- MIC [15]: 0.03 to 0.24 µg/mL (≈ 0.0859 to 0.687 µM)
- MIC ([16]; ATCC10231, read-out: MIC (MIC-2)): 7.8 µg/mL
- MIC ([16]; ATCC10231, read-out: MIC (MIC-2) in µM (parentheses)): 22.3 µM
- MIC ([17]; read-out: MIC (MIC-2)): 0.975 µg/mL
- MIC [17, 26]: 2.79 µM
- MIC ([18]; ATCC38163, read-out: MIC (MIC-0)): 0.03 µg/mL
- MIC ([18]; ATCC38163, read-out: MIC (MIC-0) in µM (parentheses)): 0.09 µM
- MIC ([19]; read-out: MIC (MIC-2)): 1.95 µg/mL
- MIC [19, 26]: 5.58 µM

Compound: ebsulfur [Compound 2a]
- MIC (MIC-0) [11, 27]: 3.13 µg/mL
- MIC (MIC-0) in µM (parentheses) [11, 27]: 13.8 µM
- ROS induction (DCFH-DA fluorescence) [20]: highly fluorescent
- MIC (MIC-0) [12, 28]: > 12.5 µg/mL
- MIC (MIC-0) in µM (parentheses) [12, 28]: > 55.0 µM
- concentration until which no significant hemolytic activity was shown [21]: 15.6 µg/mL and 68.6 µM
- MIC (MIC-0) ([6]; strain M, all compounds): 6.25 µg/mL
- MIC (MIC-0) in µM (parentheses) ([6]; strain M, all compounds): 27.5 µM
- time-kill effect ([22]; 1× MIC (1 12.5, 2a 12.5, 3a 0.39, AmB 3.9 µg/mL)): fungistatic
- time-kill effect ([22]; 2× MIC (1 25, 2a 25, 3a 0.78, AmB 7.8 µg/mL)): fungicidal
- fungicidal concentration ([22]; time-kill curves): 25 µg/mL and 110 µM
- MIC (MIC-0) [13, 29]: > 12.5 µg/mL
- MIC (MIC-0) in µM (parentheses) [13, 29]: > 55.0 µM
- MIC (MIC-0) in µM (parentheses) (C. albicans ATCC 64124 [14]; strain B, compounds 1–4n and AmB): > 55.0 µM
- MIC (MIC-0) [16, 30]: 12.5 µg/mL
- MIC (MIC-0) in µM (parentheses) [16, 30]: 55.0 µM
- MIC (MIC-0) ([9]; strain K, all compounds): 6.25 µg/mL
- MIC (MIC-0) in µM (parentheses) ([9]; strain K, all compounds): 27.5 µM
- MIC values against Candida strains (Candida strains (A–J); strains A, B, C, F, G and J (poorly active)): ≥ 12.5 µg/mL
- MIC values against Candida strains (Candida strains (A–J); strains D, E, H and I (active)): 1.56 to 6.25 µg/mL
- MIC (MIC-0) (Candida krusei ATCC 6258): 3.13 µg/mL
- MIC (MIC-0) in µM (parentheses) (Candida krusei ATCC 6258): 13.8 µM
- MIC (MIC-0) [23]: 12.5 µg/mL
- MIC (MIC-0) in µM (parentheses) [23]: 55.0 µM
- MIC (MIC-0) [17, 31]: 12.5 µg/mL
- MIC (MIC-0) in µM (parentheses) [17, 31]: 55.0 µM
- MIC (MIC-0) [24]: 6.25 µg/mL
- MIC (MIC-0) in µM (parentheses) [24]: 27.5 µM
- MIC (MIC-0) ([18]; strain L, all compounds): 6.25 µg/mL
- MIC (MIC-0) in µM (parentheses) ([18]; strain L, all compounds): 27.5 µM
- MIC (MIC-0) [19, 32]: 6.25 µg/mL
- MIC (MIC-0) in µM (parentheses) [19, 32]: 27.5 µM
